Measured values: ChEMBL document CHEMBL5661972, “In vitro biological activity of a novel small-molecule inhibitor of polo-like kinase 1” (Mol Cancer Ther, 2007)

Experiments:
NCI-H460 [1] = assay: Induction of cell cycle arrest in human NCI-H460 cells assessed as accumulation of cells at S phase at 1 micromol/L incubated for 72 hrs by propidium iodide staining based flow cytometry analysis (reference value: 17.8 %); assay type: functional; settings: dose 1 µmol/L, at 1 µM
NCI-H460 [2] = assay: Induction of cell cycle arrest in human NCI-H460 cells assessed as accumulation of cells at S phase at 3 micromol/L incubated for 48 hrs by propidium iodide staining based flow cytometry analysis (reference value: 18.5 %); assay type: functional; settings: dose 3 µmol/L, at 3 µM
[3] = Inhibition of CDK2/cyclin A (unknown origin); set-up: species or system Homo sapiens
CDK1/Cyclin A = CDK1/Cyclin A (Homo sapiens, UniProt P06493); assay: Inhibition of CDK1/cyclin A (unknown origin); assay type: protein-complex assay
Chain of CDK1/Cyclin A (P06493 whole entry): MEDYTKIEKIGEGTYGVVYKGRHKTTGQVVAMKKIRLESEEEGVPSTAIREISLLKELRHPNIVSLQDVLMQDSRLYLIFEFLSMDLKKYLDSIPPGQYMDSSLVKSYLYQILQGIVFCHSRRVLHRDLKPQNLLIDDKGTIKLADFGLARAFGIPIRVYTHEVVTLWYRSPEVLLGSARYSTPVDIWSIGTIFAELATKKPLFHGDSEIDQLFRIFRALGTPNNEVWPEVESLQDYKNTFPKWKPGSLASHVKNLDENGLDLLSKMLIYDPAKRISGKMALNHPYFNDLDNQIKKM
Chain of CDK1/Cyclin A (P20248 whole entry, further chain): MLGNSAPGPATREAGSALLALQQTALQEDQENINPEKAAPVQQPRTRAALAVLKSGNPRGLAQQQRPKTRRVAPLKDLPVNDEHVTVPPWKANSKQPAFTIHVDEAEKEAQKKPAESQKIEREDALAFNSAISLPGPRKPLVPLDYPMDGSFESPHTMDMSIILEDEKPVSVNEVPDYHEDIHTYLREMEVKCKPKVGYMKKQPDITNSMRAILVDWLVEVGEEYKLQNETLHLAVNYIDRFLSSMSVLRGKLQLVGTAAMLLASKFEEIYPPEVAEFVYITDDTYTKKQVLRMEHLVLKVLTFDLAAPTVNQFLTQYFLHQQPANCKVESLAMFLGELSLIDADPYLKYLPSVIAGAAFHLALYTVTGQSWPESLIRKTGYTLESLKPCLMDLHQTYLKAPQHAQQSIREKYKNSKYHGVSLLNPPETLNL

[4] = Selectivity ratio of IC50 for cytotoxicity against human HDF cells to IC50 for antiproliferative activity against human BT-474 cells; assay type: toxicity, cell-based; settings: HDF cells versus BT-474 cells, read-out: Ratio IC50
NCI-H460 [5] = assay: Induction of cell cycle arrest in human NCI-H460 cells assessed as accumulation of cells at G1 phase at 1 micromol/L incubated for 48 hrs by propidium iodide staining based flow cytometry analysis (reference value: 50.9 %); assay type: functional; settings: dose 1 µmol/L, at 1 µM
Method in brief: (§1)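 Cells seeded in six-well plates at densities that keep them in log growth (HDF 120,000, 60,000 or 30,000; H460 100,000, 50,000 or 25,000 per well for 24, 48 or 72 h). Treated with 1 or 3 μmol/L. Floating and adherent cells collected, ethanol-fixed, permeabilized with Triton X-100 and stained with propidium iodide. DNA content read by flow cytometry as % singlet cells.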

NHDF [6] = assay: Induction of cell cycle arrest in human HDF cells assessed as accumulation of cells at >4N phase at 1 micromol/L incubated for 48 hrs by propidium iodide staining based flow cytometry analysis (reference value: 3.0 %); assay type: toxicity; settings: 1 µM, dose 1 µmol/L; method in brief: as §1
NHDF [7] = assay: Induction of cell cycle arrest in human HDF cells assessed as accumulation of cells at G2-M phase at 3 micromol/L incubated for 24 hrs by propidium iodide staining based flow cytometry analysis (reference value: 22.6 %); assay type: toxicity; settings: 3 µM, dose 3 µmol/L; method in brief: as §1
NHDF [8] = assay: Induction of cell cycle arrest in human HDF cells assessed as accumulation of cells at G1 phase at 3 micromol/L incubated for 48 hrs by propidium iodide staining based flow cytometry analysis (reference value: 72.8 %); assay type: toxicity; settings: 3 µM, dose 3 µmol/L; method in brief: as §1
NHDF [9] = assay: Induction of cell cycle arrest in human HDF cells assessed as accumulation of cells at G2-M phase at 1 micromol/L incubated for 24 hrs by propidium iodide staining based flow cytometry analysis (reference value: 22.6 %); assay type: toxicity; settings: 1 µM, dose 1 µmol/L; method in brief: as §1
NHDF [10] = assay: Induction of cell cycle arrest in human HDF cells assessed as accumulation of cells at S phase at 1 micromol/L incubated for 48 hrs by propidium iodide staining based flow cytometry analysis (reference value: 4.7 %); assay type: toxicity; settings: 1 µM, dose 1 µmol/L; method in brief: as §1
[11] = Selectivity ratio of IC50 for cytotoxicity against human HDF cells to IC50 for anti-proliferative activity against human HeLa cells; assay type: toxicity, cell-based; settings: HDF cells versus HeLa cells, read-out: Ratio IC50
NCI-H460 [12] = assay: Induction of cell cycle arrest in human NCI-H460 cells assessed as accumulation of cells at G2-M phase at 1 micromol/L incubated for 72 hrs by propidium iodide staining based flow cytometry analysis (reference value: 18.2 %); assay type: functional; settings: dose 1 µmol/L
NCI-H460 [13] = assay: Induction of cell cycle arrest in human NCI-H460 cells assessed as accumulation of cells at G2-M phase at 1 micromol/L incubated for 24 hrs by propidium iodide staining based flow cytometry analysis (reference value: 19.8 %); assay type: functional; settings: dose 1 µmol/L, at 1 µM
[14] = Cytotoxicity against human HDF cells assessed as inhibition of cell growth; assay type: toxicity, cell-based; settings: HDF cells (NHDF, human dermal fibroblasts)
Method in brief: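 Cells grown 3 days in 96-well plates, seeded so vehicle controls stay in log growth (MES-SA/DX5 7,000, MES-SA 6,000, HDF 5,000 per well). Exposed to 3-fold dilutions, 30–0.00152 μmol/L, in medium with 5% FBS, 50 μg/mL gentamicin and 0.3% (v/v) DMSO. HDF medium was low-glucose DMEM; MES-SA lines used McCoy's 5A.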

NCI-H460 [15] = assay: Induction of cell cycle arrest in human NCI-H460 cells assessed as accumulation of cells at S phase at 3 micromol/L incubated for 24 hrs by propidium iodide staining based flow cytometry analysis (reference value: 23.2 %); assay type: functional; settings: dose 3 µmol/L, at 3 µM
NHDF [16] = assay: Induction of cell cycle arrest in human HDF cells assessed as accumulation of cells at >4N phase at 3 micromol/L incubated for 24 hrs by propidium iodide staining based flow cytometry analysis (reference value: 2.4 %); assay type: toxicity; settings: 3 µM, dose 3 µmol/L; method in brief: as §1
[17] = target: Serine/threonine-protein kinase PLK3 (Homo sapiens, UniProt Q9H4B4); assay: Inhibition of human PLK3 expressed in baculovirus infected in Trichoplusia ni cells using Biotin-Ahx-SFNDTLDFD as substrate in presence of ATP by TopCount scintillation proximity assay; set-up: species or system Trichoplusia ni cell
Chain of Serine/threonine-protein kinase PLK3 (Q9H4B4 whole entry): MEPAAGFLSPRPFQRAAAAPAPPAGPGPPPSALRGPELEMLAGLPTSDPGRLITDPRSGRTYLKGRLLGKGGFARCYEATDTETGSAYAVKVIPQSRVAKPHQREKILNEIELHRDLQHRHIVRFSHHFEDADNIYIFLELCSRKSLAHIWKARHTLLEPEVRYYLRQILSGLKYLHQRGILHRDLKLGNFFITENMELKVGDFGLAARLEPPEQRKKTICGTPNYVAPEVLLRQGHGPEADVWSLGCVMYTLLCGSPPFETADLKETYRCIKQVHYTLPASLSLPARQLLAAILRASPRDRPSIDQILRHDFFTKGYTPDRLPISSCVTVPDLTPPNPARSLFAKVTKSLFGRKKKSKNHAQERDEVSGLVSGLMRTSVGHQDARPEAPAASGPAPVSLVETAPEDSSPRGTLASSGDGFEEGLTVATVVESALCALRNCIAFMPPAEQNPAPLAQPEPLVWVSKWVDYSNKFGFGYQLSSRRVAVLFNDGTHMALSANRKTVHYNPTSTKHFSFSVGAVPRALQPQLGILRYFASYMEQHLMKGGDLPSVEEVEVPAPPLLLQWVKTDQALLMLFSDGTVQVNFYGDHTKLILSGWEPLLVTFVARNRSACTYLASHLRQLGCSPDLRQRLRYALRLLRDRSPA
Method in brief: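 Full-length PLK3 (5 nmol/L) from baculovirus-infected Trichoplusia ni cells in 25 mmol/L HEPES pH 7.2, 15 mmol/L MgCl2, 1 μmol/L ATP with [γ-33P]ATP, 1 μmol/L biotinylated peptide, BSA, DTT. Incubated 1–1.5 h at 22°C in the linear range. Stopped with EDTA plus streptavidin SPA beads, then counted or imaged. Signal above EDTA background taken as percent inhibition versus DMSO wells.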

NHDF [18] = assay: Induction of cell cycle arrest in human HDF cells assessed as accumulation of cells at >4N phase at 1 micromol/L incubated for 24 hrs by propidium iodide staining based flow cytometry analysis (reference value: 2.4 %); assay type: toxicity; settings: 1 µM, dose 1 µmol/L; method in brief: as §1
NHDF [19] = assay: Induction of cell cycle arrest in human HDF cells assessed as accumulation of cells at Sub-2N phase at 3 micromol/L incubated for 48 hrs by propidium iodide staining based flow cytometry analysis (reference value: 0.5 %); assay type: toxicity; settings: 3 µM, dose 3 µmol/L; method in brief: as §1
NHDF [20] = assay: Induction of cell cycle arrest in human HDF cells assessed as accumulation of cells at S phase at 3 micromol/L incubated for 48 hrs by propidium iodide staining based flow cytometry analysis (reference value: 4.7 %); assay type: toxicity; settings: 3 µM, dose 3 µmol/L; method in brief: as §1
NCI-H460 [21] = assay: Induction of cell cycle arrest in human NCI-H460 cells assessed as accumulation of cells at >4N phase at 3 micromol/L incubated for 24 hrs by propidium iodide staining based flow cytometry analysis (reference value: 1.2 %); assay type: functional; settings: dose 3 µmol/L, at 3 µM; method in brief: as §1

COc1cc2ncn(-c3cc(OCc4ccccc4C(F)(F)F)c(C(N)=O)s3)c2cc1OC [GW843682X]
Activity (NCI-H460 [1]): 2.8%
Activity (NCI-H460 [2]): 8%
IC50 [3]: 7.6 µM
IC50 (CDK1/Cyclin A): > 10 µM
selectivity ratio [4]: > 10
Activity (NCI-H460 [5]): 8.9%
Activity (NHDF [6]): 6.4%
Activity (NHDF [7]): 65.6%
Activity (NHDF [8]): 11.3%
Activity (NHDF [9]): 27.6%
Activity (NHDF [10]): 7.4%
selectivity ratio [11]: > 10
Activity (NCI-H460 [12]): 10.6%
Activity (NCI-H460 [13]): 33%
IC50 [14]: 6.14 µM
Activity (NCI-H460 [15]): 8.4%
Activity (NHDF [16]): 6%
IC50 [17]: 0.0091 µM
Activity (NHDF [18]): 3.5%
Activity (NHDF [19]): 2.3%
Activity (NHDF [20]): 5.9%
Activity (NCI-H460 [21]): 6.2%
